These results are taken from ChEMBL document CHEMBL4152296, “Synthesis, biological evaluation and molecular modeling of novel azaspiro dihydrotriazines as influenza virus inhibitors targeting the host factor dihydrofolate reductase (DHFR)” (Eur J Med Chem, 2018).

Each structure is given as a SMILES string. Calls of active or inactive are those of the source. No cut-off for these calls is given here.

The subject of one data set is Influenza A virus. The experiment in a line: Antiviral activity against Influenza A virus (A/Puerto Rico/8/34(H1N1)) infected in MDCK cells assessed as protection against virus-induced reduction in cell viability after 3 to 6 days by MTS assay. The conditions noted are these: A/Puerto Rico/8/1934(H1N1). The data set is classed as functional, organism-based. An outline of the steps: (§1)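 MDCK cells seeded at 9000/well and infected one day later (semiconfluent) with 100 CCID50 virus. Medium was FCS-free Ultra MDCK with 2 μg/mL TPCK-trypsin. Serial five-fold compound dilutions (top 100 μM) were added with the virus, followed by 3–6 days at 35 °C. MTS read-out gave % protection versus virus and mock controls. EC50 was interpolated from semi-log curves; mean of two or three experiments.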
A general note: Tetrazolium assays rely on reduction of a dye to a coloured formazan, in cell work by metabolically active cells.

Data set [1] deals with Influenza B virus. Nature of the data set: Antiviral activity against Influenza B virus B/Ned/537/05 infected in MDCK cells assessed as protection against virus-induced reduction in cell viability after 3 to 6 days by MTS assay. It is filed as functional, organism-based. The conditions noted are these: B/Ned/537/05, MDCK. An outline of the steps: as §1
The nature of data set [2]: Cytotoxicity against MDCK cells assessed as alterations in normal cell morphology measured after 3 to 6 days by microscopic analysis. The data set is classed as cell-based, Canis lupus familiaris. The conditions noted are these: dog. The method in brief: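 Uninfected MDCK cultures in FCS-free Ultra MDCK medium with trypsin received five-fold compound dilutions (up to […]) for 3–6 days at 35 °C. Microscopy scored morphology, and MCC was taken as the lowest concentration causing minimal rounding, shrinking or lysis.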

The subject of the next data set is MDCK. The experiment in a line: Cytotoxicity against MDCK cells assessed as reduction in cell viability measured after 3 to 6 days by MTS assay. It is filed as cell-based, Canis lupus familiaris. As to conditions: dog. An outline of the steps: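 Mock-infected MDCK plates were run in parallel (FCS-free Ultra MDCK medium with TPCK-trypsin) with serial five-fold dilutions up to […], 35 °C for 3–6 days. CC50 was interpolated from semi-log dose-response curves; mean of two or three experiments.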

The test system of data set [3] is Respiratory syncytial virus. Nature of the data set: Antiviral activity against Respiratory syncytial virus Long infected in human HeLa cells assessed as inhibition of virus-induced cytopathic effect after 3 to 6 days by MTS based microscopy. The data set is classed as functional, organism-based. (In general: Cytopathic effects are the visible damage that an infection or toxin causes in cultured cells.)

Data set [4] in a line: Cytotoxicity against human HeLa cells assessed as alterations in normal cell morphology measured after 3 to 6 days by microscopic analysis. The data set is classed as cell-based. An outline of the steps:
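Mock-infected HeLa cultures in 2% FCS medium received serial five-fold dilutions […] for 3–6 days at 37 °C. MCC was the lowest concentration giving microscopically visible minimal change in cell morphology (rounding, shrinking, lysis).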

In a further data set the test system is Vero. The experiment in a line: Cytotoxicity against African green monkey Vero cells assessed as reduction in cell viability measured after 3 to 6 days by MTS assay. It is filed as cell-based. As to conditions: chlorocebus sabaeus.
The nature of data set [5]: Selectivity index, ratio of CC50 for MDCK cells to EC50 for Influenza B virus B/Ned/537/05 infected in MDCK cells. The data set is classed as toxicity, cell-based. As to conditions: dog, read-out: Ratio CC50/EC50. The method in brief:
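Selectivity index for influenza B in MDCK was calculated as MTS-based CC50 divided by MTS-based EC50, both measured in parallel in the same assay.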

A short description of data set [6]: Selectivity index, ratio of MCC for human HeLa cells to EC50 for Respiratory syncytial virus Long infected in human HeLa cells. The conditions noted are these: read-out: Selectivity Index. It is filed as toxicity, cell-based. The method in brief:
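Selectivity index for RSV Long in HeLa was calculated as microscopic MCC divided by CPE-based microscopic EC50 from parallel infected and mock-infected cultures.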

The subject of data set [7] is Respiratory syncytial virus. The experiment in a line: Potency index, ratio of ribavirin EC50 to compound EC50 for Respiratory syncytial virus Long infected in human HeLa cells. It is filed as functional.
Another data set deals with Human alphaherpesvirus 1. Nature of the data set: Antiviral activity against Herpes simplex virus type 1 infected in human HEL299 cells assessed as inhibition of virus-induced cytopathic effect after 3 to 6 days by MTS assay. It is filed as functional, organism-based.
The next data set deals with Human alphaherpesvirus 2. The experiment in a line: Antiviral activity against Herpes simplex virus type 2 infected in human HEL299 cells assessed as inhibition of virus-induced cytopathic effect after 3 to 6 days by MTS assay. The data set is classed as functional, organism-based.
The next data set has as its system Vaccinia virus. The experiment in a line: Antiviral activity against Vaccinia virus infected in human HEL299 cells assessed as inhibition of virus-induced cytopathic effect after 3 to 6 days by MTS assay. It is filed as functional, organism-based. The conditions noted are these: Orthopoxvirus vaccinia.
The next data set deals with Human adenovirus 2. The experiment in a line: Antiviral activity against Human adenovirus type 2 infected in human HEL299 cells assessed as inhibition of virus-induced cytopathic effect after 3 to 6 days by MTS assay. It is filed as functional, organism-based.
For data set [8], the system named is Human immunodeficiency virus. Nature of the data set: Antiviral activity against HIV. It is filed as functional, organism-based.
The test system of another data set is Human coronavirus 229E. The experiment in a line: Antiviral activity against Human coronavirus 229E infected in human HEL299 cells assessed as inhibition of virus-induced cytopathic effect after 3 to 6 days by MTS assay. It is filed as functional, organism-based.
A further data set concerns Human respirovirus 3. The experiment in a line: Antiviral activity against Parainfluenza virus 3 infected in African green monkey Vero cells assessed as inhibition of virus-induced cytopathic effect after 3 to 6 days by MTS assay. The data set is classed as functional, organism-based.
Data set [9] has as its system Vesicular stomatitis virus. Nature of the data set: Antiviral activity against Vesicular stomatitis virus infected in human HEL299 cells assessed as inhibition of virus-induced cytopathic effect after 3 to 6 days by MTS assay. The data set is classed as functional, organism-based.
For another data set, the system named is Sindbis virus. The experiment in a line: Antiviral activity against Sindbis virus infected in African green monkey Vero cells assessed as inhibition of virus-induced cytopathic effect after 3 to 6 days by MTS assay. The data set is classed as functional, organism-based.
Another data set has as its system Yellow fever virus. Nature of the data set: Antiviral activity against Yellow fever virus infected in African green monkey Vero cells assessed as inhibition of virus-induced cytopathic effect after 3 to 6 days by MTS assay. It is filed as functional, organism-based.
In the next data set the test system is Punta Toro virus. Nature of the data set: Antiviral activity against Punta Toro virus infected in African green monkey Vero cells assessed as inhibition of virus-induced cytopathic effect after 3 to 6 days by MTS assay. It is filed as functional, organism-based.
The next data set deals with Coxsackievirus B4. Nature of the data set: Antiviral activity against Coxsackie B4 virus infected in human HeLa cells assessed as inhibition of virus-induced cytopathic effect after 3 to 6 days by MTS assay. It is filed as functional, organism-based.
The subject of data set [10] is Mammalian orthoreovirus 1. Nature of the data set: Antiviral activity against Reovirus-1 infected in African green monkey Vero cells assessed as inhibition of virus-induced cytopathic effect after 3 to 6 days by MTS assay. It is filed as functional, organism-based.
Another data set addresses T1, Dihydrofolate reductase (Homo sapiens, UniProt P00374).
T1 sequence (P00374 whole entry): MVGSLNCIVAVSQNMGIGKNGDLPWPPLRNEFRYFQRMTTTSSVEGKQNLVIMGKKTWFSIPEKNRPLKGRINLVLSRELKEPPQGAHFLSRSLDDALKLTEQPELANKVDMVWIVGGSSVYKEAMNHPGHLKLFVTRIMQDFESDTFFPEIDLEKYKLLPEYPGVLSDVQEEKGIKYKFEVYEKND
Nature of the data set: Binding affinity to human recombinant DHFR using dihydrofolate as substrate after 180 secs by spectrophotometric method. The method in brief:
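Recombinant human DHFR (0.42 μM) in TES buffer with inhibitor, 60 μM DHF, and 120 μM NADPH added last to start the reaction. Absorbance at 340 nm was followed for 180 s. Six concentrations (1–32 μM) were run in duplicate. IC50 came from Dixon plots assuming competitive inhibition. Ki = IC50/(1+[S]/Km), with DHF Km 5 μM.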

The test system of data set [11] is Influenza B virus. Nature of the data set: Potency index, ratio of ribavirin EC50 to compound EC50 for Influenza B virus B/Ned/537/05 infected in MDCK cells. The data set is classed as functional.
For data set [12], the system named is Human immunodeficiency virus. The experiment in a line: Antiviral activity against HIV after 2 days by luminometric method. It is filed as functional, organism-based. As to conditions: Human immunodeficiency virus 1, 48 h.
In a further data set the test system is Hepatitis C virus. The experiment in a line: Antiviral activity against Hepatitis C virus after 2 days by luminometric method. The conditions noted are these: 48 h. It is filed as functional, organism-based, Hepacivirus hominis.
A further data set concerns Dengue virus. The experiment in a line: Antiviral activity against DENV after 2 days by luminometric method. The conditions noted are these: 48 h. The data set is classed as functional, organism-based.
In another data set the test system is West Nile virus. The experiment in a line: Antiviral activity against West Nile virus after 2 days by luminometric method. As to conditions: 48 h. It is filed as functional, organism-based.
A short description of data set [13]: Selectivity index, ratio of CC50 for human Lunet cells to EC50 for HIV. The data set is classed as toxicity. As to conditions: read-out: Ratio CC50/EC50.
Data set [14] in a line: Selectivity index, ratio of CC50 for human Lunet cells to EC50 for Hepatitis C virus. It is filed as toxicity. As to conditions: read-out: Ratio CC50/EC50.
Data set [15] can be described thus: Selectivity index, ratio of CC50 for human Lunet cells to EC50 for DENV. It is filed as toxicity. The conditions noted are these: read-out: Ratio CC50/EC50.
Data set [16] in a line: Selectivity index, ratio of CC50 for human Lunet cells to EC50 for West Nile virus. The conditions noted are these: read-out: Ratio CC50/EC50. It is filed as toxicity.

One may read the EC50 as the concentration at which the effect is half-maximal. The term CC50 denotes the concentration at which the toxic effect on the cells reaches its halfway point. In general, Ki refers to a measure of affinity in units of concentration, obtained from inhibition or displacement. In the case of `NC1=NC2(CCN(C(=O)Nc3ccc(F)cc3)CC2)N(c2cccc(Cl)c2)C(N)=N1`, the results for the EC50 (in the data set with Influenza A virus; in the data set with Influenza B virus [1]; in [3]) were above 100000 nM, 190 nM and 1800 nM, respectively. The MCC was at least 160 nM in data set [2] and at least 100 µM in data set [4]. The CC50 in the data set with MDCK was found to be 51000 nM. For the same molecule, in the data set with Vero, the Activity result is listed as “Non-Toxic”. The selectivity ratio in data set [5] was 268; in data set [6], 56. Moreover, the “Ratio EC50” value in data set [7] was found to be 3. Moreover, the result (in the data set on Human alphaherpesvirus 1; in the data set on Human alphaherpesvirus 2; in the data set with Vaccinia virus; in the data set on Human adenovirus 2; in data set [8]; in the data set with Human coronavirus 229E) was inactive. For the same molecule, the result (in the data set on Human respirovirus 3; in data set [9]; in the data set on Sindbis virus; in the data set on Yellow fever virus; with Punta Toro virus; with Coxsackievirus B4) was inactive. Further, the result in data set [10] was inactive. The Ki at Dihydrofolate reductase stood at 530 nM.
As to `Cc1ccc(C(=O)N2CCC3(CC2)N=C(N)N=C(N)N3c2cccc(Cl)c2)cc1`, the EC50 is above 100000 nM in the data set with Influenza A virus, 290 nM with Influenza B virus [1] and 400 nM in data set [3]. The MCC in [2] is at least 800 nM; in data set [4], at least 100 µM. The CC50 in the data set on MDCK was found to be 18000 nM. In addition, in the data set on Vero, the Activity result is “Non-Toxic”. For the same molecule, the selectivity ratio in data set [5] was determined as 62; in data set [6] it was 250. The “Ratio EC50” value with Influenza B virus [11] came to 11; in data set [7], 15. In addition, the result (in the data set on Human alphaherpesvirus 1; in the data set on Human alphaherpesvirus 2; with Vaccinia virus; in the data set on Human adenovirus 2; in [8]; in the data set on Human coronavirus 229E) was inactive. Besides, the result (in the data set with Human respirovirus 3; in data set [9]; with Sindbis virus; with Yellow fever virus; with Punta Toro virus; with Coxsackievirus B4) was inactive. Moreover, the outcome in [10] was inactive. The Ki at Dihydrofolate reductase was 640 nM.
In the case of `Cc1cn(-c2ccc(NC(=O)Nc3ccccc3C)cc2)nn1`, the EC50 (in [12]; with Hepatitis C virus; in the data set on Dengue virus; with West Nile virus) was 970 to 16500 nM throughout. Also, the selectivity ratio in data set [13], in data set [14], in data set [15] and in data set [16] was 162 throughout.
